Measured values: ChEMBL document CHEMBL4052823, “Extra Sugar on Vancomycin: New Analogues for Combating Multidrug-Resistant Staphylococcus aureus and Vancomycin-Resistant Enterococci” (J Med Chem, 2018)
Converted amounts (≈) assume the structure as drawn.

Experiments:
Format in all cases: functional
[1] = test system: Enterococcus faecium; experiment: Antibacterial activity against glycopeptide-resistant Enterococcus faecium Efm-HS-08257 vanM after 24 hrs by broth microdilution method; details: Efm-HS-08257, 24 h
In short: (§1)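 Broth microdilution in cation-adjusted Mueller-Hinton II broth. DMSO stocks were diluted in broth and twofold serially from 128 to 0.0625 μg/mL or lower. Each well was inoculated with ~10^5 CFU of exponential-phase bacteria and incubated at 37 °C for 24 h. MIC was the lowest concentration giving complete growth inhibition, read per CLSI. Growth controls contained broth plus DMSO.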

[2] = test system: Staphylococcus aureus; experiment: Antibacterial activity against healthcare-associated methicillin-resistant/vancomycin-intermediate Staphylococcus aureus Mu50 after 24 hrs by broth microdilution method; details: Mu50, 24 h; in short: as §1
[3] = test system: Enterococcus faecium; experiment: Antibacterial activity against glycopeptide-resistant Enterococcus faecium Efm-HS-06188 vanA after 24 hrs by broth microdilution method; details: Efm-HS-06188, 24 h; in short: as §1
[4] = test system: Enterococcus faecium; experiment: Antibacterial activity against glycopeptide-resistant Enterococcus faecium Efm-HS-0649 vanA after 24 hrs by broth microdilution method; details: Efm-HS-0649, 24 h; in short: as §1
[5] = test system: Staphylococcus aureus; experiment: Antibacterial activity against vancomycin/methicillin-susceptible Staphylococcus aureus Newman […] after 24 hrs by broth microdilution method
In short: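 Broth microdilution in cation-adjusted Mueller-Hinton II broth. […] Each well received ~10^5 CFU of exponential-phase bacteria and was incubated at 37 °C for 24 h. MIC was taken as the lowest concentration giving complete growth inhibition, interpreted per CLSI.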

[6] = test system: Enterococcus faecium; experiment: Antibacterial activity against glycopeptide-resistant Enterococcus faecium Efm-HS-0847 vanM after 24 hrs by broth microdilution method; details: Efm-HS-0847, 24 h; in short: as §1
[7] = test system: Enterococcus faecium; experiment: Antibacterial activity against glycopeptide-resistant Enterococcus faecium Efm-HS-vb01 vanB after 24 hrs by broth microdilution method; details: Efm-HS-vb01, 24 h; in short: as §1

Compound | MIC [1] | MIC90 [2] | MIC [3] | MIC [4] | MIC90 [5] | MIC [6] | MIC [7]
CN[C@H](CC(C)C)C(=O)N[C@H]1C(=O)N[C@@H](CC(N)=O)C(=O)N[C@H]2C(=O)N[C@H]3C(=O)N[C@H](C(=O)N[C@H](C(=O)O)c4cc(O)cc(O)c4-c4cc3ccc4O)[C@H](O[C@H]3C[C@](C)(N)[C@@H](O)[C@H](C)O3)c3ccc(c(Cl)c3)Oc3cc2cc(c3O[C@@H]2O[C@H](CO)[C@@H](O)[C@H](O)[C@H]2O[C@H]2C[C@](C)(NCc3ccc(-c4ccc(Cl)cc4)cc3)[C@@H](O)[C@H](C)O2)Oc2ccc(cc2Cl)[C@H]1O [ORITAVANCIN] | 0.5 µg/mL (≈ 0.279 µM) | 0.06 µg/mL (≈ 0.0335 µM) | 0.25 µg/mL (≈ 0.139 µM) | 0.25 µg/mL (≈ 0.139 µM) | 0.06 µg/mL (≈ 0.0335 µM) | 1 µg/mL (≈ 0.558 µM) | 0.25 µg/mL (≈ 0.139 µM)
CCCCCCc1ccc(CN[C@@]2(C)C[C@H](O[C@H]3[C@H](Oc4c5cc6cc4Oc4ccc(cc4Cl)[C@@H](O)[C@@H](NC(=O)[C@@H](CC(C)C)NC)C(=O)N[C@@H](CC(N)=O)C(=O)N[C@H]6C(=O)N[C@H]4C(=O)N[C@H](C(=O)N[C@H](C(=O)O)c6cc(O)c(CN[C@H]7C(O)O[C@H](CO)[C@H](O)[C@@H]7O)c(O)c6-c6cc4ccc6O)[C@H](O)c4ccc(c(Cl)c4)O5)O[C@H](CO)[C@@H](O)[C@@H]3O)O[C@@H](C)[C@H]2O)cc1 (stereo partly drawn) | 16 µg/mL (≈ 8.82 µM) | 0.5 µg/mL (≈ 0.276 µM) | 8 µg/mL (≈ 4.41 µM) | 8 µg/mL (≈ 4.41 µM) | 0.25 µg/mL (≈ 0.138 µM) | 32 µg/mL (≈ 17.6 µM) | 1 µg/mL (≈ 0.551 µM)
CN[C@H](CC(C)C)C(=O)N[C@H]1C(=O)N[C@@H](CC(N)=O)C(=O)N[C@H]2C(=O)N[C@H]3C(=O)N[C@H](C(=O)N[C@H](C(=O)NCCCN(C)C)c4cc(O)c(CNCCO[C@H]5O[C@H](CO)[C@@H](O)[C@H](O)[C@@H]5O)c(O)c4-c4cc3ccc4O)[C@H](O)c3ccc(c(Cl)c3)Oc3cc2cc(c3O[C@@H]2O[C@H](CO)[C@@H](O)[C@H](O)[C@H]2O[C@H]2C[C@](C)(NCc3ccc(-c4ccc(Cl)cc4)cc3)[C@H](O)[C@H](C)O2)Oc2ccc(cc2Cl)[C@H]1O | 0.5 µg/mL (≈ 0.254 µM) | 4 µg/mL (≈ 2.03 µM) | 1 µg/mL (≈ 0.508 µM) | 0.5 µg/mL (≈ 0.254 µM) | 2 µg/mL (≈ 1.02 µM) | 2 µg/mL (≈ 1.02 µM) | 4 µg/mL (≈ 2.03 µM)
CN[C@H](CC(C)C)C(=O)N[C@H]1C(=O)N[C@@H](CC(N)=O)C(=O)N[C@H]2C(=O)N[C@H]3C(=O)N[C@H](C(=O)N[C@H](C(=O)NCCCN(C)C)c4cc(O)c(C)c(O)c4-c4cc3ccc4O)[C@H](O)c3ccc(c(Cl)c3)Oc3cc2cc(c3O[C@@H]2O[C@H](CO)[C@@H](O)[C@H](O)[C@H]2O[C@H]2C[C@](C)(NCc3ccc(-c4ccc(Cl)cc4)cc3)[C@H](O)[C@H](C)O2)Oc2ccc(cc2Cl)[C@H]1O | 0.12 µg/mL (≈ 0.0686 µM) | 1 µg/mL (≈ 0.572 µM) | 1 µg/mL (≈ 0.572 µM) | 0.5 µg/mL (≈ 0.286 µM) | 1 µg/mL (≈ 0.572 µM) | 1 µg/mL (≈ 0.572 µM) | 2 µg/mL (≈ 1.14 µM)
CN[C@H](CC(C)C)C(=O)N[C@H]1C(=O)N[C@@H](CC(N)=O)C(=O)N[C@H]2C(=O)N[C@H]3C(=O)N[C@H](C(=O)N[C@H](C(=O)O)c4cc(O)c(CNCCO)c(O)c4-c4cc3ccc4O)[C@H](O)c3ccc(c(Cl)c3)Oc3cc2cc(c3O[C@@H]2O[C@H](CO)[C@@H](O)[C@H](O)[C@H]2O[C@H]2C[C@](C)(NCc3ccc(-c4ccc(Cl)cc4)cc3)[C@H](O)[C@H](C)O2)Oc2ccc(cc2Cl)[C@H]1O | 2 µg/mL (≈ 1.16 µM) | 0.12 µg/mL (≈ 0.0696 µM) | 1 µg/mL (≈ 0.58 µM) | 2 µg/mL (≈ 1.16 µM) | 0.03 µg/mL (≈ 0.0174 µM) | 4 µg/mL (≈ 2.32 µM) | ≤ 0.06 µg/mL
CN[C@H](CC(C)C)C(=O)N[C@H]1C(=O)N[C@@H](CC(N)=O)C(=O)N[C@H]2C(=O)N[C@H]3C(=O)N[C@H](C(=O)N[C@H](C(=O)O)c4cc(O)c(CNCCCNC(=O)[C@H](O)[C@@H](O)[C@H](O)[C@H](O)CO)c(O)c4-c4cc3ccc4O)[C@H](O)c3ccc(c(Cl)c3)Oc3cc2cc(c3O[C@@H]2O[C@H](CO)[C@@H](O)[C@H](O)[C@H]2O[C@H]2C[C@](C)(NCc3ccc(-c4ccc(Cl)cc4)cc3)[C@H](O)[C@H](C)O2)Oc2ccc(cc2Cl)[C@H]1O | 8 µg/mL (≈ 4.18 µM) | 0.12 µg/mL (≈ 0.0627 µM) | 1 µg/mL (≈ 0.522 µM) | 4 µg/mL (≈ 2.09 µM) | 0.06 µg/mL (≈ 0.0313 µM) | 16 µg/mL (≈ 8.36 µM) | 1 µg/mL (≈ 0.522 µM)
CCCCCCCCCCNCCN[C@@]1(C)C[C@H](O[C@H]2[C@H](Oc3c4cc5cc3Oc3ccc(cc3Cl)[C@@H](O)[C@@H](NC(=O)[C@@H](CC(C)C)NC)C(=O)N[C@@H](CC(N)=O)C(=O)N[C@H]5C(=O)N[C@H]3C(=O)N[C@H](C(=O)N[C@H](C(=O)O)c5cc(O)c(CN[C@@H]6C(O)O[C@H](CO)[C@@H](O)[C@@H]6O)c(O)c5-c5cc3ccc5O)[C@H](O)c3ccc(c(Cl)c3)O4)O[C@H](CO)[C@@H](O)[C@@H]2O)O[C@@H](C)[C@H]1O (stereo partly drawn) | 8 µg/mL (≈ 4.39 µM) | 32 µg/mL (≈ 17.5 µM) | 64 µg/mL (≈ 35.1 µM) | 64 µg/mL (≈ 35.1 µM) | 8 µg/mL (≈ 4.39 µM) | 32 µg/mL (≈ 17.5 µM) | 16 µg/mL (≈ 8.77 µM)
CN[C@H](CC(C)C)C(=O)N[C@H]1C(=O)N[C@@H](CC(N)=O)C(=O)N[C@H]2C(=O)N[C@H]3C(=O)N[C@H](C(=O)N[C@H](C(=O)O)c4cc(O)c(CNCCCNC(=O)[C@H](O)[C@@H](O)[C@H](O)[C@H](O)CO)c(O)c4-c4cc3ccc4O)[C@H](O)c3ccc(c(Cl)c3)Oc3cc2cc(c3O[C@@H]2O[C@H](CO)[C@@H](O)[C@H](O)[C@H]2O[C@H]2C[C@](C)(NCc3ccc(C#C[Si](C)(C)C)cc3)[C@H](O)[C@H](C)O2)Oc2ccc(cc2Cl)[C@H]1O |  | 2 µg/mL (≈ 1.05 µM) |  |  | 1 µg/mL (≈ 0.526 µM) |  | 
C#Cc1ccc(CN[C@@]2(C)C[C@H](O[C@H]3[C@H](Oc4c5cc6cc4Oc4ccc(cc4Cl)[C@@H](O)[C@@H](NC(=O)[C@@H](CC(C)C)NC)C(=O)N[C@@H](CC(N)=O)C(=O)N[C@H]6C(=O)N[C@H]4C(=O)N[C@H](C(=O)N[C@H](C(=O)O)c6cc(O)c(CNCCCNC(=O)[C@H](O)[C@@H](O)[C@H](O)[C@H](O)CO)c(O)c6-c6cc4ccc6O)[C@H](O)c4ccc(c(Cl)c4)O5)O[C@H](CO)[C@@H](O)[C@@H]3O)O[C@@H](C)[C@H]2O)cc1 |  | 8 µg/mL (≈ 4.38 µM) |  |  | 4 µg/mL (≈ 2.19 µM) |  | 
CN[C@H](CC(C)C)C(=O)N[C@H]1C(=O)N[C@@H](CC(N)=O)C(=O)N[C@H]2C(=O)N[C@H]3C(=O)N[C@H](C(=O)N[C@H](C(=O)O)c4cc(O)c(CNCCCNC(=O)[C@H](O)[C@@H](O)[C@H](O)[C@H](O)CO)c(O)c4-c4cc3ccc4O)[C@H](O)c3ccc(c(Cl)c3)Oc3cc2cc(c3O[C@@H]2O[C@H](CO)[C@@H](O)[C@H](O)[C@H]2O[C@H]2C[C@](C)(NCc3ccc4c(c3)OCC4)[C@H](O)[C@H](C)O2)Oc2ccc(cc2Cl)[C@H]1O |  | 8 µg/mL (≈ 4.33 µM) |  |  | 4 µg/mL (≈ 2.17 µM) |  | 
CCCCCCCCCCNCCN[C@@]1(C)C[C@H](O[C@H]2[C@H](Oc3c4cc5cc3Oc3ccc(cc3Cl)[C@@H](O)[C@@H](NC(=O)[C@@H](CC(C)C)NC)C(=O)N[C@@H](CC(N)=O)C(=O)N[C@H]5C(=O)N[C@H]3C(=O)N[C@H](C(=O)N[C@H](C(=O)O)c5cc(O)c(CNCCCNC(=O)[C@H](O)[C@@H](O)[C@H](O[C@@H]6O[C@H](CO)[C@H](O)[C@H](O)[C@H]6O)[C@H](O)CO)c(O)c5-c5cc3ccc5O)[C@H](O)c3ccc(c(Cl)c3)O4)O[C@H](CO)[C@@H](O)[C@@H]2O)O[C@@H](C)[C@H]1O |  | 1 µg/mL (≈ 0.486 µM) |  |  | 0.25 µg/mL (≈ 0.121 µM) |  | 
CCCCCCCCCN[C@@]1(C)C[C@H](O[C@H]2[C@H](Oc3c4cc5cc3Oc3ccc(cc3Cl)[C@@H](O)[C@@H](NC(=O)[C@@H](CC(C)C)NC)C(=O)N[C@@H](CC(N)=O)C(=O)N[C@H]5C(=O)N[C@H]3C(=O)N[C@H](C(=O)N[C@H](C(=O)O)c5cc(O)c(CNCCCNC(=O)[C@H](O)[C@@H](O)[C@H](O)[C@H](O)CO)c(O)c5-c5cc3ccc5O)[C@H](O)c3ccc(c(Cl)c3)O4)O[C@H](CO)[C@@H](O)[C@@H]2O)O[C@@H](C)[C@H]1O |  | 2 µg/mL (≈ 1.09 µM) |  |  | 0.5 µg/mL (≈ 0.272 µM) |  | 
CCCCCCCCCC(=O)N[C@@]1(C)C[C@H](O[C@H]2[C@H](Oc3c4cc5cc3Oc3ccc(cc3Cl)[C@@H](O)[C@@H](NC(=O)[C@@H](CC(C)C)NC)C(=O)N[C@@H](CC(N)=O)C(=O)N[C@H]5C(=O)N[C@H]3C(=O)N[C@H](C(=O)N[C@H](C(=O)O)c5cc(O)c(CNCCCNC(=O)[C@H](O)[C@@H](O)[C@H](O)[C@H](O)CO)c(O)c5-c5cc3ccc5O)[C@H](O)c3ccc(c(Cl)c3)O4)O[C@H](CO)[C@@H](O)[C@@H]2O)O[C@@H](C)[C@H]1O |  | 64 µg/mL (≈ 34.3 µM) |  |  | 32 µg/mL (≈ 17.1 µM) |  | 
CN[C@H](CC(C)C)C(=O)N[C@H]1C(=O)N[C@@H](CC(N)=O)C(=O)N[C@H]2C(=O)N[C@H]3C(=O)N[C@H](C(=O)N[C@H](C(=O)O)c4cc(O)c(CNCCCNC(=O)[C@H](O)[C@@H](O)[C@H](O)[C@H](O)CO)c(O)c4-c4cc3ccc4O)[C@H](O)c3ccc(c(Cl)c3)Oc3cc2cc(c3O[C@@H]2O[C@H](CO)[C@@H](O)[C@H](O)[C@H]2O[C@H]2C[C@](C)(NCc3ccc(OCc4cccc(-c5ccccc5)c4C)c(Cl)c3)[C@H](O)[C@H](C)O2)Oc2ccc(cc2Cl)[C@H]1O |  | 1 µg/mL (≈ 0.492 µM) |  |  | 0.5 µg/mL (≈ 0.246 µM) |  | 
